According to ChEMBL document CHEMBL1126202, “Dual-action penems and carbapenems” (J Med Chem, 1992):

Key:
[1] = system: Citrobacter freundii; assay: In vitro antibacterial activity against citrobacter freundii BS-16 (constitutive beta-lactamase producer); type: functional
How it was run: (§1)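 MIC was determined by agar dilution on Mueller-Hinton agar. Serial 2-fold aqueous dilutions were diluted 10-fold in agar to give final concentrations of 128 to 0.0156 μg/mL. Plates were inoculated by Steers replicator with overnight broth cultures diluted 100-fold.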

[2] = system: Pseudomonas aeruginosa; assay: In vitro antibacterial activity against Pseudomonas aeruginosa 8780; type: functional; how it was run: as §1
[3] = biological target: T1, Peptidoglycan D,D-transpeptidase MrdA (Escherichia coli K-12) (UniProt P0AD65); assay: Concentration inhibiting [14C]- Penicillin G binding to Escherichia coli UB1005 PBP2 (penicillin binding protein) 66 kDa
T1 sequence (whole entry): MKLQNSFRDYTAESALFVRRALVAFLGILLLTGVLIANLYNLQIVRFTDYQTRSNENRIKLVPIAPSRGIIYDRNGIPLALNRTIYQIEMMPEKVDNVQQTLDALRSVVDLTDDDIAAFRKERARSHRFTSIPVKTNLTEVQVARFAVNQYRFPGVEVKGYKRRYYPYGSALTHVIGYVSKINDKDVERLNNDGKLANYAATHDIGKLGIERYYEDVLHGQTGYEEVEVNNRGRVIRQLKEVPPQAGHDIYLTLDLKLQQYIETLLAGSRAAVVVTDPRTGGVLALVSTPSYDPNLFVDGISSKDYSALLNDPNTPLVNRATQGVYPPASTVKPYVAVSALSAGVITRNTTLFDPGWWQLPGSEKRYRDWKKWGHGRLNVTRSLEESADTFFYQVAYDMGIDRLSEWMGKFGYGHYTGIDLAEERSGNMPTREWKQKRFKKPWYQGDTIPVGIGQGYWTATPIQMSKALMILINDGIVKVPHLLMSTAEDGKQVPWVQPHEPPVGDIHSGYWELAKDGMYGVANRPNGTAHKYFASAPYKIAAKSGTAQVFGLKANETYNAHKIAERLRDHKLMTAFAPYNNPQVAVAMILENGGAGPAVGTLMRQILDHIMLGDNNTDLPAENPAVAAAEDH
How it was run: (§2)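 Solubilized membranes from sonicated E. coli UB1005 were used as the PBP source. Inhibition of [14C]penicillin G binding to the PBPs was measured.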

[4] = system: Hathewaya histolytica; assay: In vitro antibacterial activity against clostridium histolyticum 503-86; type: functional
How it was run: (§3)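 Anaerobic MIC, run in microtiter plates in Schaedler's broth supplemented with coenzyme I and hemin. Incubated in an oxygen-free hydrogen–carbon dioxide atmosphere.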

[5] = system: Bacteroides fragilis; assay: In vitro antibacterial activity against bacteroides fragilis S2; type: functional; how it was run: as §3
[6] = system: Klebsiella pneumoniae; assay: In vitro antibacterial activity against klebsiella pneumoniae A; type: functional
How it was run: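 Agar-dilution MIC on Mueller-Hinton agar. Serial 2-fold dilutions were made in water, giving final agar concentrations of 128 to 0.0156 μg/mL. Inoculum was an overnight broth culture diluted 100-fold, applied with a multipoint replicator.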

[7] = system: Escherichia coli; assay: Concentration inhibiting [14C]- Penicillin G binding to Escherichia coli UB1005 PBP4 (penicillin binding protein) 49 kDa; type: functional; how it was run: as §2
[8] = system: Proteus vulgaris; assay: In vitro antibacterial activity against proteus vulgaris ATCC 6380 (constitutive beta-lactamase producer); type: functional
How it was run: (§4)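 Proteus MICs were determined by agar dilution on Mueller-Hinton agar containing 3% agar. Serial 2-fold dilutions gave final concentrations of 128 to 0.0156 μg/mL. Plates were replicator-inoculated with 100-fold-diluted overnight broth cultures.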

[9] = system: Staphylococcus aureus; assay: In vitro antibacterial activity against Staphylococcus aureus 67(methicillin resistant); type: functional
How it was run: (§5)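 MIC by agar dilution on Mueller-Hinton agar. Compounds were serially 2-fold diluted in water, final 128 to 0.0156 μg/mL in agar. Inoculum: overnight broth culture diluted 100-fold, applied with a Steers replicator.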

[10] = system: Clostridium perfringens; assay: In vitro antibacterial activity against Clostridium perfringens 13424; type: functional
How it was run: (§6)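 MIC by broth dilution in microtiter plates, run in an oxygen-free hydrogen–carbon dioxide atmosphere. Medium: Schaedler's broth with coenzyme I and hemin added.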

[11] = system: Bacteroides thetaiotaomicron; assay: In vitro antibacterial activity against Bacteroides thetaiotaomicron 62B; type: functional
How it was run: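 Anaerobic MICs were determined in microtiter plates in Schaedler's broth supplemented with coenzyme I and hemin. Incubation was under an oxygen-free hydrogen-carbon dioxide atmosphere.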

[12] = system: Streptococcus pneumoniae; assay: In vitro antibacterial activity against streptococcus pneumoniae 6301; type: functional
How it was run: (§7)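 Streptococcal MICs were determined by agar dilution on brain heart infusion agar supplemented with 20 units/mL bovine liver catalase. Final concentrations were 128 to 0.0156 μg/mL from 2-fold dilutions. Inocula were overnight broth cultures diluted 100-fold, applied by Steers replicator.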

[13] = system: Staphylococcus aureus; assay: In vitro antibacterial activity against staphylococcus aureus smith; type: functional; how it was run: as §1
[14] = system: Pseudomonas aeruginosa; assay: In vitro antibacterial activity against Pseudomonas aeruginosa 18SH (constitutive beta-lactamase producer); type: functional; how it was run: as §1
[15] = system: Streptococcus pyogenes; assay: In vitro antibacterial activity against Streptococcus pyogenes 4; type: functional; how it was run: as §7
[16] = system: Escherichia coli; assay: In vitro antibacterial activity against Escherichia coli TEM-1 (constitutive beta-lactamase producer); type: functional; how it was run: as §1
[17] = system: Escherichia coli; assay: In vitro antibacterial activity against Escherichia coli UB1005 (nalidixic acid-resistant strain); type: functional; how it was run: as §1
[18] = system: Bacteroides fragilis; assay: In vitro antibacterial activity against Bacteroides fragilis F117A; type: functional; how it was run: as §6
[19] = biological target: Penicillin-binding protein 1A (Escherichia coli K-12) (UniProt P02918); assay: Concentration inhibiting [14C]- Penicillin G binding to Escherichia coli UB1005 PBP1a (penicillin binding protein) 90 kDa
Sequence of Penicillin-binding protein 1A (Escherichia coli K-12) (P02918 whole entry, looked up): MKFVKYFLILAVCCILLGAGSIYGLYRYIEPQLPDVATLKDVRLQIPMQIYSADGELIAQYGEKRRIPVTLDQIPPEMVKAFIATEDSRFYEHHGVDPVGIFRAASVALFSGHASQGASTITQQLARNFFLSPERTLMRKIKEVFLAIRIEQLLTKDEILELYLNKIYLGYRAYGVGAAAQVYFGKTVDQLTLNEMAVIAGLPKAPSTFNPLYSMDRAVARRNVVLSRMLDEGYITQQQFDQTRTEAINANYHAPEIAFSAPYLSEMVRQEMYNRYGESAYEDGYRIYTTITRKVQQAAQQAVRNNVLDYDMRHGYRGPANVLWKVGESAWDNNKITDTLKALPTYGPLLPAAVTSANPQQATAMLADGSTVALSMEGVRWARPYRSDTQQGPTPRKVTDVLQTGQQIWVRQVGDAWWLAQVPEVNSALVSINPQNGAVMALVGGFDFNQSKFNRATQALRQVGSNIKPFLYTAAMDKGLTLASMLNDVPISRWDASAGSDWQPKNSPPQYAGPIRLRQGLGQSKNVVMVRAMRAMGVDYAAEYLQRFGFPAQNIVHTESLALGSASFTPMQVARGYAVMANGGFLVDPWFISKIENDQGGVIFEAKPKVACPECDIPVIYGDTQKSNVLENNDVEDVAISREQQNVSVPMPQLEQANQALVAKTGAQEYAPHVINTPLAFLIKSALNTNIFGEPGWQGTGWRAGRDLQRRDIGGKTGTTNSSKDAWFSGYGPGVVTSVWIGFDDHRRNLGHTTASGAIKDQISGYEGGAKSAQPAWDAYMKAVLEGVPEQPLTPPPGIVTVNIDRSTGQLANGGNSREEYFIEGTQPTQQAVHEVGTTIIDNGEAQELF

[20] = system: Serratia marcescens; assay: In vitro antibacterial activity against serratia marcescens SM (constitutive beta-lactamase producer); type: functional; how it was run: as §1
[21] = system: Staphylococcus aureus; assay: In vitro antibacterial activity against Staphylococcus aureus 753 (constitutive beta-lactamase producer); type: functional; how it was run: as §5
[22] = system: Clostridioides difficile; assay: In vitro antibacterial activity against Clostridium difficile 701; type: functional
[23] = system: Escherichia coli; assay: In vitro antibacterial activity against Escherichia coli 257; type: functional
[24] = system: Proteus mirabilis; assay: In vitro antibacterial activity against Proteus mirabilis 90; type: functional; how it was run: as §4
[25] = biological target: Penicillin-binding protein 2 (Staphylococcus aureus) (UniProt Q53729); assay: Concentration inhibiting [14C]- Penicillin G binding to Staphylococcus aureus ATCC 29213 Penicillin binding protein 2, 80 kDa

| Compound | MIC [1] | MIC [2] | IC90 [3] | MIC [4] | MIC [5] | MIC [6] | IC90 [7] | MIC [8] | MIC [9] | MIC [10] | MIC [11] | MIC [12] | MIC [13] | MIC [14] | MIC [15] | MIC [16] | MIC [17] | MIC [22] | MIC [23] | MIC [24] | further results |
| --- | --- | --- | --- | --- | --- | --- | --- | --- | --- | --- | --- | --- | --- | --- | --- | --- | --- | --- | --- | --- | --- |
| C[C@@H](O)[C@H]1C(=O)N2C(C(=O)[O-])=C(COC(=O)N3CCN(c4cc5c(cc4F)c(=O)c(C(=O)O)cn5C4CC4)CC3)S[C@H]12.[Na+] | 0.125 µg/mL | 2 µg/mL | 30 µg/mL | 0.25 µg/mL | 16 µg/mL | 0.25 µg/mL | > 100 µg/mL | 0.0625 µg/mL | 4 µg/mL | 0.25 µg/mL | 16 µg/mL | 0.0313 µg/mL | 0.125 µg/mL | 1 µg/mL | 0.0313 µg/mL | 0.0625 µg/mL | 4 µg/mL | 8 µg/mL | 0.0625 µg/mL | 1 µg/mL | MIC [18]: 1 µg/mL; IC90 [19]: 2 µg/mL; MIC [20]: 0.25 µg/mL; MIC [21]: 4 µg/mL; IC90 [25]: 2 µg/mL |
| C[C@@H](O)[C@H]1C(=O)N2C(C(=O)[O-])=C(COC(=O)c3cn(CCF)c4c(F)c(N5CCN(C)CC5)c(F)cc4c3=O)S[C@H]12.[Na+] | 0.5 µg/mL | 16 µg/mL | 10 µg/mL | < 0.125 µg/mL | < 0.125 µg/mL | 0.5 µg/mL | > 100 µg/mL | 0.25 µg/mL | 1 µg/mL | < 0.125 µg/mL | 4 µg/mL | < 0.0156 µg/mL | 0.125 µg/mL | – | < 0.0156 µg/mL | 0.5 µg/mL | 2 µg/mL | 1 µg/mL | 0.25 µg/mL | 1 µg/mL | IC90 [19]: 2 µg/mL; MIC [20]: 0.5 µg/mL; MIC [21]: 2 µg/mL; IC90 [25]: 0.5 µg/mL |
| C[C@@H](O)[C@H]1C(=O)N2C(C(=O)[O-])=C(CO)S[C@H]12.[Na+] | – | 64 µg/mL | 30 µg/mL | – | – | – | > 100 µg/mL | – | > 64 µg/mL | 0.5 µg/mL | 0.125 µg/mL | – | 0.25 µg/mL | 8 µg/mL | 0.125 µg/mL | 4 µg/mL | – | 2 µg/mL | 4 µg/mL | 8 µg/mL | MIC [18]: 64 µg/mL |
